Assays:
[1] = target: T1, Amine oxidase [flavin-containing] A (Mus musculus, UniProt Q64133); test: Inhibition of MAO A in mouse GL26 cells preincubated for 20 mins followed by 14C-labeled 5-hydroxytryptamine addition and measured after 20 mins by scintillation counter analysis; type: cell-based
T1 sequence (Q64133 whole entry): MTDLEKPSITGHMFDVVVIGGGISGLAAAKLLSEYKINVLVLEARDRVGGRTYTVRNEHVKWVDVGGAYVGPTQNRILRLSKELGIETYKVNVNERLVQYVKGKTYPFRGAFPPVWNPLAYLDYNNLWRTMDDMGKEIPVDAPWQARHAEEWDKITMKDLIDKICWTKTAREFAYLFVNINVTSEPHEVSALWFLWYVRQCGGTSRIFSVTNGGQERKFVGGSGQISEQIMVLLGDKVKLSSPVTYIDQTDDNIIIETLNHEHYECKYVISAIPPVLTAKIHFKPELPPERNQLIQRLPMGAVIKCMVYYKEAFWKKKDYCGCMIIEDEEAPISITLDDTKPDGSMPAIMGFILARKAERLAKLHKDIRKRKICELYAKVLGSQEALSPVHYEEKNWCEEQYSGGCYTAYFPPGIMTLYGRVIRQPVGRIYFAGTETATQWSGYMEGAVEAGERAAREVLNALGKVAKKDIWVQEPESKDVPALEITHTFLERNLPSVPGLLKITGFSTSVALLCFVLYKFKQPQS

[2] = system: U-251; test: Antiproliferative activity against human Temozolomide-resistant U-251 cells assessed as inhibition of cell growth measured after 48 hrs by MTT assay; type: functional, cell-based; settings: U-251, 48 h
In short: (§1)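 Cells plated at 5×10³ per well 24 h before compound and grown in DMEM with 10% FBS at 37°C, 5% CO₂. After 48 h exposure, the medium was replaced with 0.5 mg/mL MTT for 3 h. Formazan was dissolved in DMSO and read at 570 nm.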

[3] = system: GL26; test: Downregulation of HER2 expression in mouse GL26 cells incubated for 24 hrs by Western blot analysis; type: functional, cell-based; settings: dose 0.1-3 µM
[4] = system: GL26; test: Downregulation of Akt phosphorylation expression at Ser 473 residues in mouse GL26 cells incubated for 24 hrs by Western blot analysis; type: functional, cell-based; settings: dose 0.1-3 µM
[5] = system: U-251; test: Downregulation of HER2 expression in human Temozolomide-resistant U-251 cells incubated for 24 hrs by Western blot analysis; type: functional, cell-based; settings: dose 0.1-3 µM
[6] = system: U-251; test: Downregulation of Akt phosphorylation expression at Ser 473 residues in human Temozolomide-resistant U-251 cells incubated for 24 hrs by Western blot analysis; type: functional, cell-based; settings: dose 0.1-3 µM
[7] = target: Heat shock protein HSP 90-alpha (Homo sapiens, UniProt P07900); test: Inhibition of human recombinant HSP90alpha preincubated for 30 mins followed by FITC-GM addition and mesured after 3 hrs by fluorescence polarization assay
[8] = Antiproliferative activity against mouse GL26 cells assessed as inhibition of cell growth measured after 48 hrs by MTT assay; type: functional, cell-based; settings: GL26, 48 h; in short: as §1

| SMILES | IC50 [1] | IC50 [2] | Activity [3] | Activity [4] | Activity [5] | Activity [6] | IC50 [7] | IC50 [8] |
| --- | --- | --- | --- | --- | --- | --- | --- | --- |
| CC(C)c1cc(-c2n[nH]c(=O)n2-c2ccc3c(ccn3C)c2)c(O)cc1O [GANETESPIB] | > 10 µM | > 10 µM | Dose-Dependent Effect | Dose-Dependent Effect | Dose-Dependent Effect | Dose-Dependent Effect | – | – |
| C#CCN(C)CCCOc1ccc(N(CCC)C(=O)c2cc(C(C)C)c(O)cc2O)cc1Cl | 3.86 µM | > 10 µM | – | – | – | – | 0.17 µM | 8.42 µM |
| C#CCN(C)CCCOc1cccc(N(C)C(=O)c2cc(C(C)C)c(O)cc2O)c1Cl | > 10 µM | – | – | – | – | – | – | – |
